Source: PubChem BioAssay (several laboratories)
Mdm2-MdmX inh – disrupts the human Mdm2-MdmX interaction; SaOS-2 split-luciferase Mdm2/MdmX complementation, luminescence; inhibition, % at 8 µM; 3% of 330,000 active; AID 485346;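 active = inhibition of at least 50% at 8 µM in the primary screen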
Target sequence (O15151 whole entry, looked up): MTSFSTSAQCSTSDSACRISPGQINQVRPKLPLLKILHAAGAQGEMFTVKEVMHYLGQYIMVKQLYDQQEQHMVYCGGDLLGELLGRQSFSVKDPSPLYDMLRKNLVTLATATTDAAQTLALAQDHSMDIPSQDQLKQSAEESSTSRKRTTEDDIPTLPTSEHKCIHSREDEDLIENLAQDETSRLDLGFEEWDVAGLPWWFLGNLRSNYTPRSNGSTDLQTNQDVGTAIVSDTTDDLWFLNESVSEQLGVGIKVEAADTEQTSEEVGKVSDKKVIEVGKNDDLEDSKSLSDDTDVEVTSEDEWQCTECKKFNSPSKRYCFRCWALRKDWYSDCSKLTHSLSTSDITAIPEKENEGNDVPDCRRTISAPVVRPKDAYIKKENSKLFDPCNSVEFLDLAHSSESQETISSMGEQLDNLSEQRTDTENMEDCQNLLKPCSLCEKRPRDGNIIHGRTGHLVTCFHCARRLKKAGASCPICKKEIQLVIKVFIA
Target sequence (Q00987 whole entry, looked up): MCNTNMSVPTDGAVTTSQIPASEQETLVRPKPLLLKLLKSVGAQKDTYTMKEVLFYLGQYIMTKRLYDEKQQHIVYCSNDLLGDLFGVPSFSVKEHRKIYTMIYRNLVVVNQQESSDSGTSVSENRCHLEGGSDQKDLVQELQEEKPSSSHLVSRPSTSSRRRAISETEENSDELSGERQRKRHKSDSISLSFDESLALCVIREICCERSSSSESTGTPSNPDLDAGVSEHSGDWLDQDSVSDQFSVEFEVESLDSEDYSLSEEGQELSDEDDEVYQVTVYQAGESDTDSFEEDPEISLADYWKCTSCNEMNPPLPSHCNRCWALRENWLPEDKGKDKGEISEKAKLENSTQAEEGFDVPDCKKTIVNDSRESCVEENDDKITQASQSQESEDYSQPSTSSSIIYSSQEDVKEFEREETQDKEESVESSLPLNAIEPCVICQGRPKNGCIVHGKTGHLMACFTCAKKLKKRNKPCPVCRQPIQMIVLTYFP
T cruzi repl – blocks replication of Trypanosoma cruzi; T. cruzi beta-gal in NIH3T3, luminescence, 90 h; 1.4% of 300,000 active; inhibition, % (no concentration beside the values);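 active = mean inhibition across valid replicates above about 55%, limit read from the data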;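 note: signal also drops with host cell toxicity which is not excluded here; 0% = plate median of DMSO wells and 100% = zero luminescence signal; higher percent means less beta-gal luminescence so fewer parasites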
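Read-out: Parasite load inhibition, % | Test system: Mouse NIH/3T3 fibroblasts infected with β-gal-expressing T. cruzi Tulahuen C4 | Amount: 5,000 cells/well | Medium: DMEM, 2% fetal bovine serum | Signal: GalScreen β-gal luminescence, detergent lysis, 60 min | Timing: 3 h attach, ≥90 h co-culture | Also added: Tulahuen C4 trypomastigotes, 5000/well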
Beta cell apopt – blocks beta cell apoptosis | INS-1E cytokine-induced death, ATP luminescence, 48 h; percent of positive-control rescue, neutral wells zero | protection from apoptosis, % (concentration not given with the values) | 0.8% of 300,000 active;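 active = Every replicate reaches about 75%, or at least half do and their mean reaches it too, limit read from the data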;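 note: 0% = cytokine-treated negative control wells and 100% = positive control rescue; higher means more ATP so stronger rescue from cytokine killing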
CSC inhib – blocks cancer stem cells; cancer stem cell-like cells viability, luminescence; inhibition, % at 7.5 µM; 1.1% of 300,000 active; AID 2717; in the data active = inhibition above about 75%; tested in HMLE shEcad cells
SKKanGAS inh – inhibitors of SKKanGAS S. pyogenes growth in kanamycin (SK-promoter or general growth effect). BacTiter-Glo, 6 h. inhibition, % at 7.5 µM. 1.3% of 300,000 active. AID 1662;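 active = mean replicate score, as percent of positive control median, at least 50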;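 note: strain carries kanamycin resistance gene driven by streptokinase promoter and grows in 40 µg/ml kanamycin; loss of luminescence reflects streptokinase promoter inhibition or plain growth inhibition; 0% = median of DMSO wells and 100% = positive control at its reference dose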
Calb FLC – C. albicans growth modulation with fluconazole. C. albicans CaCi-2 (fluconazole-resistant clinical isolate) + fluconazole, Alamar Blue growth, 48 h. growth inhibition, % (test concentration not listed). 0.57% of 300,000 active. AID 1979;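 active = growth inhibition above about 58% in most replicates, limit read from the data, passing the limit was not always enough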;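 note: all wells also contain fluconazole at 8 µg/ml as a sub-toxic cotreatment; 0% = median of DMSO wells and 100% = median of geldanamycin control wells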
Mdm2-MdmX conf – confirmation of human Mdm2/MdmX interaction inhibitors. shares compounds with Mdm2-MdmX inh. 55% of 10,000 active. Mdm2-MdmX binding, luminescent assay. inhibition, % at 8 µM; in the data active = inhibition above about 40%
FLuc counter – counter-screen for Mdm2/MdmX inhibitors: full-length luciferase. SaOS-2 full-length luciferase counterscreen, luminescence. AID 504607. shares compounds with Mdm2-MdmX inh. inhibition, % at 8 µM. 77% of 6,200 active;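 active = mean inhibition at 8 µM reaching about 37%, which flags the compound as non-specific, limit read from the data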;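 note: p53-null SaOS-2 cells with luciferase driven by a doxycycline-inducible promoter; compound on cells about two nights before reading with doxycycline added after day one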
The depositor's hits bear a star; nt = not tested or not shown. The list is not random: actives were taken first. Their share in the collection is about 5.7%.

SMILES	Mdm2-MdmX inh	T cruzi repl	Beta cell apopt	CSC inhib	SKKanGAS inh	Calb FLC	Mdm2-MdmX conf	FLuc counter
CC(C)(C)NC(=O)C[C@H]1C[C@H](C(=O)N2CCOCC2)[C@@]2(CCC3CCCC3)c3[nH]c4cc(-c5ccco5)ccc4c3CCN2C1=O	73.1*	nt	nt	nt	nt	nt	-5.3	nt
COc1cc(O)c(CC=C(C)C)c(O)c1C(=O)CCc1ccc(O)cc1	55.2*	-9.7	nt	-6.1	97.7*	20.3	2.8	nt
C=CC[C@@H](CC(=O)N[C@H](CO)Cc1ccccc1)C(=O)N[C@@H](COC(=O)[C@@H](CC=C)Cc1ccc(F)cc1)Cc1ccccc1	70.3*	nt	60.3	4.1	nt	nt	15.6	nt
CCN(CC)CCn1c2ccccc2c2cnc(N)c(C#N)c21	62.6*	65.2*	92.9*	-0.7	17.7	35.2	26.9	nt
CC(=O)NC1=NN(C(C)=O)C(C)(c2ccccc2)S1 (stereo not drawn)	60.0*	-27.7	nt	nt	3.6	-10.5	53.1*	52.7*
Oc1ccc(Br)cc1-c1nc2cnccn2c1NC1CCCC1	78.6*	-4.2	-7.3	15.7	22.3	-8.1	57.1*	20.4
O=C(NCc1ccco1)c1nc2c(nnn2Cc2ccccc2Cl)c(=O)[nH]1	88.3*	10.0	9.9	94.1*	2.2	26.8	93.2*	21.1
CC(=O)c1ccc(Nc2cc(C)nc3ccccc23)cc1	58.6*	26.3	nt	25.6	-4.2	5.8	49.6*	60.8*
CCCCCc1cc(=O)oc2c(C(CCN3CCCC(C)C3)c3ccc(OC)cc3)c(OC)cc(OC)c12 (stereo not drawn)	86.4*	65.8*	109.1*	101.8*	-1.5	1.5	41.5*	50.1*
CCN(CC)CCNC(=O)c1ccc(NC(=O)c2ccc(Cl)c(S(=O)(=O)N3CCCCCC3)c2)cc1	94.1*	4.7	12.2	9.1	-6.9	19.3	36.6	nt
Cc1ccc(S(=O)(=O)N2CCOC23CCN(C(=O)c2ccccc2Br)CC3)cc1	10.5	11.4	-8.3	-2.9	7.2	-16.3	nt	nt
COCCn1c(SCC(=O)Nc2ccc(OC)cc2)nc2c(oc3ccccc32)c1=O	99.1*	8.4	0.4	-5.1	-5.7	-24.5	15.2	nt
COc1ccc2ccc(O)c(CN3CCN(S(=O)(=O)c4cc([N+](=O)[O-])ccc4C)CC3)c2c1	26.3	nt	3.1	0.5	nt	nt	nt	nt
C=CCC[C@@H](Cc1ccc(F)cc1)C(=O)OC[C@H](Cc1c[nH]c2ccccc12)NC(=O)[C@H](CC=C)CC(=O)NCCO	54.3*	nt	8.5	nt	nt	nt	15.6	nt
COc1ccc(CNCCS(=O)(=O)NN2CCOCC2)cc1	36.9	nt	nt	nt	nt	nt	nt	nt
Cc1nn(CC(=O)NC(C)C(C)C)c(C)c1S(=O)(=O)N1CCCCC1 (stereo not drawn)	-6.6	nt	nt	nt	nt	nt	nt	nt
O=[N+]([O-])c1ccccc1C1Nc2cccc3cccc(c23)N1	92.9*	-4.7	6.8	12.3	16.1	16.3	41.8*	26.9
C=C(C)CN1CCN(c2c(CCC#N)c(C)c(C#N)c3nc4ccccc4n23)CC1	74.2*	-6.4	1.0	6.1	-1.0	-9.0	24.1	nt
CCCCCC(=O)N/N=C(\C)c1ccccn1	60.5*	-2.8	37.0	15.5	-7.8	-15.7	7.7	nt
COc1ccc(C(=O)Nc2ccccc2C(=O)N(Cc2ccco2)C(C(N)=O)C(C)C)cc1 (stereo not drawn)	65.8*	-2.4	-4.1	-3.7	10.0	1.6	21.2	nt
S=C(NCCN(C1CCCCC1)C1CCCC1)Nc1cccc(Cl)c1	62.2*	31.5	12.0	34.5	-0.3	8.7	37.4	63.5*
Cn1cc([N+](=O)[O-])c(C(=O)Nc2nccs2)n1	57.2*	-30.7	0.6	26.7	-10.8	25.6	16.6	nt
